Measurements reported in PubChem BioAssay AID624006 (Broad Institute, 2012).
Where “and” joins values, the source holds several entries; their conditions need not be identical. Identical values can stand only once.

These compounds were tested on Candida albicans CaCi-2 growth, Alamar Blue fluorescence, 48 h (assay: single-agent growth inhibition of fluconazole-resistant C. albicans, dose response, CaCi-2 strain, Alamar Blue, dry powder, set 4 (AID 624006)).
Summary of the method: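 Material: fluconazole-resistant C. albicans CaCi-2; Input: inoculum A600 0.00015; Medium: RPMI 1640 with MOPS buffer, uridine and glucose; Control set: amphotericin 10 µM positive control; Incubation: 48 h static compound exposure at 37 °C, then 2 h Alamar Blue; Signal: Alamar Blue fluorescence.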

Structure (SMILES) | AC50
CCOC(=O)N1C(=O)C2(CCCCC2)N(c2cccc(C)c2)C1=S | 194 nM
CC1/C=C/C=C\C=C\C=C\C=C\C=C\C=C\C(O[C@H]2OC(C)C(O)C(N)C2O)CC2OC(O)(CC(O)CC(O)C(O)CCC(O)CC(O)CC(=O)OC(C)C(C)C1O)CC(O)C2C(=O)O (some centres not stated) | 64.5 nM
CCOC(=O)N1C(=O)C2(CCCCC2)N(c2ccc(Cl)cc2)C1=S | 65.7 nM
CCOC(=O)N1C(=O)C2(CCCCC2)N(c2ccc(F)cc2)C1=S | 39.9 nM
CCOC(=O)N1C(=O)C2(CCCCC2)N(c2ccc(C#N)cc2)C1=S | 88.9 nM
CCOC(=O)N1C(=O)C2(CCCCC2)N(c2ccc(C)cc2)C1=S | 223 nM and 253 nM
CCOC(=O)N1C(=O)C2(CCCCC2)N(c2ccccc2)C1=S | 202 nM
